Measured values reported in ChEMBL document CHEMBL3779787, “Amorfrutin C Induces Apoptosis and Inhibits Proliferation in Colon Cancer Cells through Targeting Mitochondria” (J Nat Prod, 2016).
Calls of active or inactive are those of the source. The rule behind the calls is not given here.

Columns and labels:
[1] = Antiproliferative activity against human PC3 cells assessed as cellular DNA content after 72 hrs by CyQUANT NF fluorescence assay; assay type: functional, cell-based; details: PC-3, 72 h
In short: (§1)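 Cells seeded at 750 (HT-29), 250 (PC-3) or 900 (T84, MCF7) cells/well, treated next day with concentration series for 72 h (HT-29, PC-3) or 96 h (T84, MCF7). Relative cell number from cellular DNA content by fluorescent DNA-binding dye. Variable-slope fit; efficiency = maximal inhibition (100% − Bottom) vs untreated; IC50 relative to the compound's own maximal efficiency.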

[2] = Antiproliferative activity against human PC3 cells assessed as cellular DNA content after 72 hrs by CyQUANT NF fluorescence assay relative to control; assay type: functional, PC-3; in short: as §1
T84 [3] = experiment: Antiproliferative activity against human T84 cells assessed as cellular DNA content after 96 hrs by CyQUANT NF fluorescence assay relative to control; assay type: functional; in short: as §1
MCF7 [4] = experiment: Antiproliferative activity against human MCF7 cells assessed as cellular DNA content after 96 hrs by CyQUANT NF fluorescence assay relative to control; assay type: functional; in short: as §1
HT-29 [5] = experiment: Antiproliferative activity against human HT-29 cells assessed as cellular DNA content after 72 hrs by CyQUANT NF fluorescence assay relative to control; assay type: functional; in short: as §1
HT-29 [6] = experiment: Antiproliferative activity against human HT-29 cells assessed as cellular DNA content after 72 hrs by CyQUANT NF fluorescence assay; assay type: functional, cell-based; details: HT-29, 72 h; in short: as §1
MCF7 [7] = experiment: Antiproliferative activity against human MCF7 cells assessed as cellular DNA content after 96 hrs by CyQUANT NF fluorescence assay; assay type: functional, cell-based; details: MCF7, 96 h; in short: as §1
T84 [8] = experiment: Antiproliferative activity against human T84 cells assessed as cellular DNA content after 96 hrs by CyQUANT NF fluorescence assay; assay type: functional, cell-based; details: T84, 96 h; in short: as §1
HT-29 [9] = experiment: Increase in extracellular acidification rate in human HT-29 cells measured for 20 to 150 mins by time-resolved fluorescence assay relative to control; assay type: functional
HT-29 [10] = experiment: Increase in mitochondrial oxygen consumption in human HT-29 cells measured for 20 to 60 mins by time-resolved fluorescence assay; assay type: functional, cell-based
In short: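 Oxygen-sensitive MitoXpress-Xtra probe in phenol red-free DMEM/F-12 on HT-29 seeded 80 000/well the day before; 10 min at 37 °C, compounds added, wells sealed with mineral oil. Time-resolved fluorescence at 37 °C, 90 s intervals for 150 min, background subtracted. Lifetime slope from 20 to 60 min taken relative to untreated cells; means ± SEM, n = 8.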

HT-29 [11] = experiment: Induction of apoptosis in human HT-29 cells after 24 hrs by annexin V-FLUOS/propidium iodide staining-based flow cytometry; assay type: functional, cell-based
HT-29 [12] = experiment: Induction of apoptosis in human HT-29 cells assessed as mitochondrial membrane depolarization after 5 mins by JC-1 dye-based fluorescence assay; assay type: functional, cell-based
In short: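 HT-29 (40 000 cells/well) treated with concentration series for 5 min at 37 °C, then JC-1 added for a further 10 min and washed. Red (560/590 nm) to green (485/520 nm) fluorescence ratio taken as ΔΨm; variable-slope fit for IC50; means ± SD, n = 4.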

Compound: CCc1c2c(nc3ccc(OC(=O)N4CCC(N5CCCCC5)CC4)cc13)-c1cc3c(c(=O)n1C2)COC(=O)[C@]3(O)CC [IRINOTECAN]
- IC50 [1]: 800 nM
- Efficacy [2]: 76%
- Efficacy (T84 [3]): 82%
- Efficacy (MCF7 [4]): 82%
- Efficacy (HT-29 [5]): 71%
- IC50 (HT-29 [6]): 1900 nM
- IC50 (MCF7 [7]): 900 nM
- IC50 (T84 [8]): 1200 nM

Compound: COc1cc(CCc2ccccc2)c(C(=O)O)c(O)c1C/C=C(\C)CCC=C(C)C
- IC50 [1]: 32000 nM
- Efficacy [2]: 95%
- Efficacy (T84 [3]): 99%
- Efficacy (MCF7 [4]): 94%
- Efficacy (HT-29 [5]): 98%
- IC50 (HT-29 [6]): 20000 nM
- IC50 (MCF7 [7]): 33000 nM
- IC50 (T84 [8]): 13000 nM

Compound: CCCCCCC1C(=O)O[C@H](C)[C@H](NC(=O)c2cccc(NC=O)c2O)C(=O)O[C@@H](C)[C@@H]1OC(=O)CC(C)C (stereo not given in full)
- fold change (FC) (HT-29 [9]): 7
- Activity (HT-29 [10]): Active

Compound: COc1c(CC=C(C)C)c(CCc2ccccc2)c(C(=O)O)c(OC)c1CC=C(C)C
- Activity (HT-29 [11]): Active
- Activity (HT-29 [12]): Active

Compound: N#CC(C#N)=NNc1cccc(Cl)c1 [CARBONYL CYANIDE M-CHLOROPHENYLHYDRAZONE]
- fold change (FC) (HT-29 [9]): 3
- Activity (HT-29 [10]): Active

Compound: COc1cc([C@@H]2c3cc4c(cc3[C@@H](O[C@@H]3O[C@@H]5CO[C@@H](C)O[C@H]5[C@H](O)[C@H]3O)[C@H]3COC(=O)[C@H]23)OCO4)cc(OC)c1O [ETOPOSIDE]
- IC50 [1]: 1100 nM
- Efficacy [2]: 84%
- Efficacy (T84 [3]): 90%
- Efficacy (MCF7 [4]): 78%
- Efficacy (HT-29 [5]): 97%
- IC50 (HT-29 [6]): 2200 nM
- IC50 (MCF7 [7]): 800 nM
- IC50 (T84 [8]): 3000 nM

Compound: O=c1[nH]cc(F)c(=O)[nH]1 [FLUOROURACIL]
- IC50 [1]: 4900 nM
- Efficacy [2]: 80%
- Efficacy (T84 [3]): 76%
- Efficacy (MCF7 [4]): 80%
- Efficacy (HT-29 [5]): 68%
- IC50 (HT-29 [6]): 5300 nM
- IC50 (MCF7 [7]): 900 nM
- IC50 (T84 [8]): 6200 nM

Compound: COC(=O)c1c(O)c(CC=C(C)C)c(OC)c(CC=C(C)C)c1CCc1ccccc1
- Activity (HT-29 [11]): Active
- Activity (HT-29 [12]): Active
